High-throughput results deposited in PubChem by The Scripps Research Institute Molecular Screening Center.
Shown are actives, neighbours in structure and some others; about 3% of the full set was active somewhere.
TAAR1 antagonist = human TAAR1 antagonists, primary screen, Fluo-8 calcium fluorescence, CHO RD-HGA16 cells | Trace amine-associated receptor 1 (Homo sapiens), Q96RJ0 | antagonist | inhibition, % at 3 µM | 360,000 compounds, 1.5% hits;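 active means inhibition above a per-plate cutoff, the mean inhibition of test compounds on that plate plus 3 SD, cut at about 49% in these data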;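 further: 0% = DMSO plus EC80 beta-PEA response and 100% = DMSO alone without agonist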
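Assay system: CHO-derived RD-HGA16 cells stably expressing human TAAR1 plus Gα16. Timing: 140 s kinetic read after compound, 140 s after agonist. Technique: kinetic Fluo-8 calcium fluorescence measurement. Measure: % inhibition of agonist calcium response.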
CHRM4 PAM = human M4 muscarinic receptor positive allosteric modulators, primary screen, CHO-K1 cells, Fluo-8 calcium fluorescence | Muscarinic acetylcholine receptor M4 (Homo sapiens), P08173 | CHO-K1 hM4/Gqi5, ACh EC20; 0% = ACh EC20, 100% = maximal ACh | activation, % at 3 µM | 360,000 compounds, 0.4% hits;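 active means activation above its plate's cutoff, the mean activation of sample wells plus 3 SD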
Target sequence (P08173 whole entry, looked up): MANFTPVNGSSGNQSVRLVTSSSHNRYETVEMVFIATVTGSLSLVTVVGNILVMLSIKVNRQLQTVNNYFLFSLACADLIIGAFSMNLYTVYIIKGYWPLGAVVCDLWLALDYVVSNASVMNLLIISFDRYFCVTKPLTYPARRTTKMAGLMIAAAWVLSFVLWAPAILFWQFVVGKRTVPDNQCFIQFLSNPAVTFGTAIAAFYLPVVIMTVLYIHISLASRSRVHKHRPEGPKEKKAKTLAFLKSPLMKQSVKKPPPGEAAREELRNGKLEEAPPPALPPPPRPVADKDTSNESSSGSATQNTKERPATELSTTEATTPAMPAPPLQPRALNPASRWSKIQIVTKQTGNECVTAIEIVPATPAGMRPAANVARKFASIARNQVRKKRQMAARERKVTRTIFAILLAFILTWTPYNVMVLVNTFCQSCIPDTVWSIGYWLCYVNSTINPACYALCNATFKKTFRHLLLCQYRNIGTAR
CHRM4 antagonist = human M4 muscarinic receptor antagonists, primary screen, CHO cells, Fluo-8 calcium fluorescence; Muscarinic acetylcholine receptor M4 (Homo sapiens), P08173; CHO-hM4 cells, ACh EC80; inhibition, % at 3 µM; 360,000 compounds, 0.73% hits; AID 624125, 2012;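 active means inhibition above its plate's cutoff, the mean inhibition of sample wells plus 3 SD, cut at about 27% in these data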;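 further: 0% = acetylcholine EC80 with DMSO and 100% = DMSO without agonist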
TAAR1 ag = human TAAR1 agonists, primary screen, Fluo-8 calcium fluorescence, CHO RD-HGA16 cells. Trace amine-associated receptor 1 (Homo sapiens), Q96RJ0. vehicle wells 0%, saturating PEA agonist 100%. activation, % at 3 µM. 360,000 compounds, 0.99% hits;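 active means activation above the mean activation of all test compounds in the run plus 3 SD, cut at about 38% in these data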
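Benchmarks: low control DMSO, high control PEA (EC100); System: CHO RD-HGA16 cells carrying human TAAR1 plus Gα16; Detection: Fluo-8 fluorescence, 5 s baseline then 140 s kinetic read; Schedule: 17-24 h plating, Fluo-8 75 min 37 °C, 30 min RT; Read-out basis: % activation from peak over basal fluorescence ratio, DMSO-to-PEA scaled.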
CHRM4 agonist = human M4 muscarinic receptor agonists, primary screen, CHO-K1 cells, Fluo-8 calcium fluorescence; Muscarinic acetylcholine receptor M4 (Homo sapiens), P08173; CHO-K1 hM4/Gqi5; vehicle 0%, full acetylcholine response 100%; activation, % at 3 µM; 360,000 compounds, 0.14% hits; AID 624127, 2012;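 active means activation above the run mean over all test wells plus 3 SD, cut at about 32% in these data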;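 further: peak over basal fluorescence ratio per well then scaled between controls; 0% = DMSO wells and 100% = acetylcholine at EC100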
An asterisk follows results filed as active; . = no result shown.

SMILES | TAAR1 antagonist | CHRM4 PAM | CHRM4 antagonist | TAAR1 ag | CHRM4 agonist
CCOc1ccc(NC(=O)CN2C(=O)S/C(=C/c3cccn3C)C2=O)cc1 | 16 | -5 | 1 | 3 | 2
C=CC[C@@H](CC(=O)N(CCO)Cc1ccccc1)C(=O)N[C@H](COC(=O)[C@@H](CC=C)CC(=O)OC(C)(C)C)Cc1ccccc1 | 47 | -7 | -15 | 5 | 13
Oc1ccc(Nc2nc(-c3ccc(O)cc3)cs2)cc1 | -9 | 34* | -2 | 2 | 0
COc1ccccc1C(=O)N1CCN(C(=O)[C@@H](Cc2ccccc2)NC(=O)[C@H]2O[C@@H](n3ccc(N)nc3=O)[C@H](O)[C@@H]2O)CC1 | 4 | . | . | 0 | .
CCCC/C(O)=C1\C(=O)CC(C)(C)CC1=Nc1ccc(OC)cc1 | -5 | -17 | 30* | 15 | -3
COc1ccc(N(C(=O)c2ccncc2)S(=O)(=O)c2ccc3c4c(cccc24)C(=O)N3C)cc1 | 2 | -3 | 2 | 6 | 3
Cc1sc(NC(=O)c2ccco2)nc1-c1ccc2c(c1)CC(C)N2C(=O)C1CC1 (configuration not stated) | . | -15 | 32* | . | 17
N#CC1=C(N)C(C#N)(C#N)[C@H](c2ccncc2)[C@H]2CN(C(=O)OCc3ccccc3)CC=C12 | -11 | 35* | -8 | 9 | -1
COc1cccc(CN(C)C(=O)C2CCCN(C(=O)c3ccc(Cl)cc3)C2)c1 (configuration not stated) | -7 | 4 | -6 | 0 | 4
O=C(c1ccccc1)N1CCN=C1SCc1ccc([N+](=O)[O-])cc1 | 7 | -16 | 29* | -1 | 0
COc1ccccc1-c1noc(CCC(=O)N2CCN(c3cc(C)ccc3C)CC2)n1 | 56* | -11 | 13 | 8 | 19
O=C(Nc1ccccc1)c1cccc(N2C(=O)C3C4C=CC(C5CC45)C3C2=O)c1 (configuration not stated) | 24 | -5 | 4 | 8 | 16
O=c1[nH]ncc(NCCc2ccccc2)c1Cl | 1 | -3 | 5 | 5 | 1
COC(=O)C1=C(C)N(Cc2ccc(C(F)(F)F)cc2)C(=NCc2cccc(C(F)(F)F)c2)NC1c1ccccc1C(F)(F)F (configuration not stated) | -19 | . | . | 0 | .
C[C@H]1CN([C@@H](C)CO)C(=O)Cc2cc(NC(=O)CCC(F)(F)F)ccc2O[C@H]1CN(C)S(=O)(=O)c1ccc(F)cc1 | -3 | -17 | 63* | 1 | -1
CCN(CC)CCN1CCN(c2cncc(-c3ccc4ccccc4c3)n2)CC1 | -5 | 0 | -11 | 4 | 1
CC(C)C[C@@H](NC(=O)C1CCC(CNC(=O)[C@H](Cc2ccccc2)NC(=O)OC(C)(C)C)CC1)C(=O)O (some centres not stated) | 5 | 0 | 7 | 5 | 0
CCOc1ccccc1N1CCN(C(=O)CSc2ccc3c(c2)OCCO3)CC1 | 51* | -9 | 4 | 15 | 19
O=S(=O)(NCc1csc(-c2cccnc2)n1)c1ccc2c(c1)OCCO2 | -18 | 0 | 5 | 0 | 4
O=C(O)c1ccc(COc2ccc3ccccc3c2/C=C2/NC(=O)N(Cc3ccc(F)cc3)C2=O)cc1 | 56* | 2 | -1 | 14 | 1
O=C(N[C@@H](Cc1ccccc1)C(=O)OCc1ccccc1)c1nc[nH]c1C(=O)N1CCc2ccccc2C1 | 59* | 4 | 25 | 7 | 11
CC(=O)c1c(C)oc2ccc(N(C(C)=O)S(=O)(=O)c3cccc4cccnc34)cc12 | 59* | -30 | 10 | 15 | 17
COc1ccccc1NS(=O)(=O)c1cc([N+](=O)[O-])ccc1N/N=C/c1c[nH]c2ccccc12 | 54* | -2 | 7 | 12 | 2
CC(CCC(C)C(C)(C)C)[C@@H]1CC[C@H]2C3C[C@H](OS(O)(=S)=S)[C@H]4C[C@H](OS(O)(=S)=S)[C@@H](OS(O)(=S)=S)C[C@]4(C)[C@H]3CC[C@]12C (some centres not stated) (tested in a mixture with another compound) | . | -6 | 51* | . | 81*
CC(C)C[C@H]1COc2cccc(N3CCCC3)c2S(=O)(=O)N1 | -21 | . | . | -1 | .
SMILES | TAAR1 antagonist | CHRM4 PAM | CHRM4 antagonist | TAAR1 ag | CHRM4 agonist
O=C(COC(=O)c1c2c(nc3ccccc13)/C(=C/c1cccc([N+](=O)[O-])c1)CCC2)NC1CCS(=O)(=O)C1 (configuration not stated) | 51* | -7 | 13 | 11 | 8
O=C(/C=C/c1ccc(Cl)c([N+](=O)[O-])c1)Nc1cccc(NC(=O)c2ccco2)c1 | 69* | -14 | 17 | 17 | 13
Cc1ccc(SCC(=O)OCC(=O)N(C)CC(=O)Nc2ccc(F)cc2)cc1C | 42 | 1 | -9 | 113* | 52*
Cc1cc(Nc2cccc([N+](=O)[O-])c2)cc(=O)n1-c1cccc([N+](=O)[O-])c1 | -6 | . | . | 0 | .
CN1CCN(C(=O)C2=C[C@@H](c3coc4ccccc4c3=O)C[C@@H](OCCCCO)O2)CC1 | 1 | 24* | 3 | 3 | 2
CCCCCCc1cc2cc(-c3nnc(-c4ccccc4OC)o3)c(=O)oc2cc1O | 28 | 9 | 2 | 21 | 8
CC(C[N+](C)(C)C)OC(=O)C1(c2ccccc2)CCCC1 (configuration not stated) | -1 | -44 | 22 | 1 | 1
CN(C)C(C)(C)/C=C/C(O)(c1ccccc1)c1ccccc1 | -3 | -16 | 70* | 0 | 7
O=C1N[C@@H](Cc2ccccc2)C(=O)N2[C@H]1CSCCS2(=O)=O | 3 | . | . | 13 | .
NS(=O)(=O)c1ccc(Nc2nc(-c3ccc(O)cc3)cs2)cc1 | 27 | -11 | 19 | 4 | 2
COc1cc(C(=O)Nc2ccc3c(c2)N(C(=O)CCN(C)C)c2ccccc2CC3)cc(OC)c1OC | -10 | -21 | 30* | 15 | 1
c1ccc(-c2cc3c(N4CCN(c5ccccc5)CC4)ncnc3s2)cc1 | 32 | -4 | -5 | 2 | 4
COc1ccc(-c2noc(CCCCC(=O)N3CCN(c4cc(C)ccc4C)CC3)n2)cc1 | 7 | -11 | 30* | 1 | 8
NC(N)=N/N=C/c1ccc(OCc2ccccc2)c(OCc2ccccc2)c1 | 38 | 2 | 8 | 16 | 0
CNc1snc(C)c1C(=O)OC(C)C(=O)Nc1ccc(F)cc1 (configuration not stated) | -5 | -4 | 11 | 3 | 3
Cc1cc(N2CCN(C(=O)OC(C)(C)C)C[C@@H]2C)ccc1Br | 39 | . | . | -1 | .
CCNC(=O)N1CCN(c2ccc(N3CCN(Cc4ccccc4)[C@@H](C)C3)c(C)c2)[C@H](C)C1 | 17 | . | . | 4 | .
N#CC(C#N)=C1C=CC=CN1/C(=C\c1ccco1)C(=O)c1ccc(-c2ccccc2)cc1 | 28 | -9 | 27* | 2 | 4
O[C@@H](Cc1ccccc1)[C@@H](/C=C/c1ccccc1)N(Cc1ccccc1)Cc1ccccc1 | 0 | . | . | -1 | .
Cc1sc2nc(CN3CCOCC3)nc(N3CCC(C(N)=O)CC3)c2c1C | -2 | 21* | 2 | 27 | 4
